Five molecules from ChEMBL document CHEMBL1158339, “Synthesis and anti-microbial screening of some Schiff bases of 3-amino-6,8-dibromo-2-phenylquinazolin-4(3H)-ones” (2009) can be followed below.

Assay [1] concerns Aspergillus fumigatus. Nature of the assay: Antifungal activity against Aspergillus fumigatus ATCC 46645 at 100 ug/disk after 48 hrs by paper disk diffusion technique. The conditions noted are these: ATCC 46645, 48 h, read-out: IZ. It counts as functional. The method in brief: (§1)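 Paper disc diffusion: autoclaved medium at 40–50 °C was seeded at 1 ml/100 ml with a suspension of about 10⁵ cfu/ml matched to McFarland standard and poured 3–4 mm deep. Discs impregnated with compound in dimethylformamide were placed on the set medium. There was 1 h pre-incubation at room temperature, then 48 h at 37 °C. Ketoconazole disc served as reference.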

Assay [2] deals with Aspergillus niger. Description: Antifungal activity against Aspergillus niger ATCC 9029 at 100 ug/disk after 48 hrs by paper disk diffusion technique. It counts as functional. To be noted: ATCC 9029, 48 h, read-out: IZ. The method in brief:
as §1
A general note: A growth-free zone around the sample is the usual read-out of agar diffusion tests.

Assay [3] has as its system Aspergillus niger. Nature of the assay: Antifungal activity against Aspergillus niger ATCC 9029 after 48 hrs by agar streak dilution method. It counts as functional. To be noted: ATCC 9029, 48 h. In short, it runs like this: (§2)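 Fungal agar streak dilution. Stock […] in dimethyl formamide. Graded quantities go into molten sterile Sabouraud dextrose agar, poured at 40–50 °C to 3–4 mm depth and left to solidify. Plates are inoculated with about 10⁵ cfu/ml suspension and incubated 48 h at 37 °C. MIC is the lowest concentration with no visible growth.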

Assay [4] relates to Aspergillus fumigatus. Nature of the assay: Antifungal activity against Aspergillus fumigatus ATCC 46645 after 48 hrs by agar streak dilution method. It counts as functional. To be noted: ATCC 46645, 48 h. The method in brief:
as §2

Assay [5] relates to Staphylococcus aureus. Description: Antibacterial activity against Staphylococcus aureus ATCC 9144 after 24 hrs by agar streak dilution method. It counts as functional. To be noted: ATCC 9144, 24 h. In short, it runs like this: (§3)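 Agar streak dilution MIC. Stock […] in dimethyl formamide. Graded quantities go into molten sterile nutrient agar, poured at 40–50 °C to 3–4 mm depth and left to solidify. Plates are streaked with about 10⁵ cfu/ml bacterial suspension and incubated 24 h at 37 °C. MIC is the lowest concentration with no visible growth.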

The subject of assay [6] is Staphylococcus epidermidis. Nature of the assay: Antibacterial activity against Staphylococcus epidermidis ATCC 155 after 24 hrs by agar streak dilution method. It counts as functional. The conditions noted are these: ATCC 155, 24 h. In short, it runs like this:
as §3

In assay [7] the test system is Micrococcus luteus. Nature of the assay: Antibacterial activity against Micrococcus luteus ATCC 4698 after 24 hrs by paper disk diffusion technique. It counts as functional. The method in brief:
(§4)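 Paper disc diffusion. Nutrient agar autoclaved 120 °C, 30 min, then inoculated at 40–50 °C with 1 ml/100 ml of a 10⁵ cfu/ml suspension matched to McFarland standard and poured to 3–4 mm. Discs impregnated with compound in dimethyl formamide are laid on the solidified agar. Plates are held 1 h at room temperature, then 24 h at 37 °C.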

Assay [8] deals with Bacillus cereus. Description: Antibacterial activity against Bacillus cereus ATCC 11778 after 24 hrs by paper disk diffusion technique. It counts as functional. In short, it runs like this:
as §4

The subject of assay [9] is Staphylococcus epidermidis. Nature of the assay: Antibacterial activity against Staphylococcus epidermidis ATCC 155 after 24 hrs by paper disk diffusion technique. The assay is classed as functional. The method in brief: as §4
Assay [10] deals with Pseudomonas aeruginosa. Description: Antibacterial activity against Pseudomonas aeruginosa ATCC 2853 after 24 hrs by paper disk diffusion technique. The assay is classed as functional. In short, it runs like this: as §4
The test system of assay [11] is Escherichia coli. Description: Antibacterial activity against Escherichia coli ATCC 25922 after 24 hrs by paper disk diffusion technique. It counts as functional. In short, it runs like this: as §4
In assay [12] the test system is Staphylococcus aureus. Description: Antibacterial activity against Staphylococcus aureus ATCC 9144 after 24 hrs by paper disk diffusion technique. The assay is classed as functional. The method in brief:
as §4

For assay [13], the system named is Aspergillus fumigatus. Description: Antifungal activity against Aspergillus fumigatus ATCC 46645 after 48 hrs by paper disk diffusion technique. The assay is classed as functional. In short, it runs like this:
(§5)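 Fungal disc diffusion. Autoclaved (120 °C, 30 min) medium is inoculated at 40–50 °C with 1 ml/100 ml of a 10⁵ cfu/ml McFarland-matched suspension and poured to 3–4 mm. Compound-impregnated paper discs in dimethyl formamide are applied. Plates are held 1 h at room temperature, then incubated 48 h at 37 °C.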

Assay [14] relates to Bacillus cereus. Nature of the assay: Antibacterial activity against Bacillus cereus ATCC 11778 after 24 hrs by agar streak dilution method. To be noted: ATCC 11778, 24 h. The assay is classed as functional. The method in brief:
as §3

For assay [15], the system named is Klebsiella pneumoniae. Nature of the assay: Antibacterial activity against Klebsiella pneumoniae ATCC 11298 after 24 hrs by agar streak dilution method. It counts as functional. To be noted: ATCC 11298, 24 h. In short, it runs like this:
as §3

For assay [16], the system named is Micrococcus luteus. Nature of the assay: Antibacterial activity against Micrococcus luteus ATCC 4698 after 24 hrs by agar streak dilution method. It counts as functional. To be noted: NCTC 2665, 24 h. The method in brief: as §3
The test system of assay [17] is Pseudomonas aeruginosa. Nature of the assay: Antibacterial activity against Pseudomonas aeruginosa ATCC 2853 after 24 hrs by agar streak dilution method. It counts as functional. To be noted: ATCC 2853, 24 h. In short, it runs like this:
as §3

For assay [18], the system named is Aspergillus niger. Nature of the assay: Antifungal activity against Aspergillus niger ATCC 9029 after 48 hrs by paper disk diffusion technique. It counts as functional. The method in brief: as §5
In assay [19] the test system is Klebsiella pneumoniae. Description: Antibacterial activity against Klebsiella pneumoniae ATCC 11298 after 24 hrs by paper disk diffusion technique. The assay is classed as functional. In short, it runs like this:
as §4

Assay [20] concerns Escherichia coli. Description: Antibacterial activity against Escherichia coli ATCC 25922 after 24 hrs by agar streak dilution method. The assay is classed as functional. To be noted: ATCC 25922, 24 h. The method in brief: as §3
For assay [21], the system named is Escherichia coli. Nature of the assay: microbe, parasite or virus in culture. To be noted: ATCC 25922, 24 h, read-out: IZ.
Assay [22] has as its system Micrococcus luteus. Description: Antibacterial activity against Micrococcus luteus ATCC 4698 at 100 ug/disk after 24 hrs by paper disk diffusion technique. It counts as functional. To be noted: NCTC 2665, 24 h, read-out: IZ.
Assay [23] relates to Klebsiella pneumoniae. Nature of the assay: microbe, parasite or virus in culture. To be noted: ATCC 11298, 24 h, read-out: IZ.
The subject of assay [24] is Pseudomonas aeruginosa. Description: microbe, parasite or virus in culture. To be noted: ATCC 2853, 24 h, read-out: IZ.
The test system of assay [25] is Staphylococcus epidermidis. Nature of the assay: microbe, parasite or virus in culture. The conditions noted are these: ATCC 155, 24 h, read-out: IZ.
The test system of assay [26] is Bacillus cereus. Description: Antibacterial activity against Bacillus cereus ATCC 11778 at 100 ug/disk after 24 hrs by paper disk diffusion technique. It counts as functional. To be noted: ATCC 11778, 24 h, read-out: IZ.
For assay [27], the system named is Staphylococcus aureus. Nature of the assay: microbe, parasite or virus in culture. The conditions noted are these: ATCC 9144, 24 h, read-out: IZ.

≈ marks a conversion by molar mass, not a printed value.

The term MIC denotes the lowest concentration found to suppress growth. High values mean a less susceptible organism, low ones a more susceptible organism. Turning to `CC(=O)N1CCN(c2ccc(OCC3COC(Cn4ccnc4)(c4ccc(Cl)cc4Cl)O3)cc2)CC1` (stereo not given) [KETOCONAZOLE], the zone of inhibition at 100 µg/disc in the assay with Aspergillus fumigatus [1] is 29 mm; with Aspergillus niger [2] it was 30 mm. Moreover, the results for the MIC in the assay on Aspergillus niger [3] and against Aspergillus fumigatus [4] were 6.1 µg/mL (≈ 11.5 µM) and 0.23 µg/mL (≈ 0.433 µM), respectively.
For the molecule `COc1ccc(/C=N/n2c(-c3ccccc3)nc3c(Br)cc(Br)cc3c2=O)cc1`, the minimum inhibitory concentration (MIC) in the assay on Staphylococcus aureus [5] turned out to be 32.1 µg/mL (≈ 62.6 µM); in assay [6], 22.2 µg/mL (≈ 43.3 µM); against Bacillus cereus [14], 31.9 µg/mL (≈ 62.2 µM); against Klebsiella pneumoniae [15], 33.4 µg/mL (≈ 65.1 µM); against Micrococcus luteus [16] it was 34.2 µg/mL (≈ 66.6 µM); in the assay with Pseudomonas aeruginosa [17], 36.2 µg/mL (≈ 70.5 µM). Also, the minimal inhibitory concentration (MIC) against Escherichia coli [20] is 29.9 µg/mL (≈ 58.3 µM); in the assay with Aspergillus niger [3], 10.1 µg/mL (≈ 19.7 µM); against Aspergillus fumigatus [4], 12.3 µg/mL (≈ 24 µM). Moreover, the “inhibition zone (IZ)” value was determined as 18 mm in the assay on Micrococcus luteus [7]; 19 mm with Bacillus cereus [8]; 20 mm in assay [9]; 16 mm with Pseudomonas aeruginosa [10]; 19 mm in the assay on Escherichia coli [11]; 19 mm with Staphylococcus aureus [12]. The “inhibition zone (IZ)” value in the assay on Aspergillus fumigatus [13] stood at 24 mm; with Aspergillus niger [18], 23 mm; in the assay on Klebsiella pneumoniae [19] it was 20 mm.
Regarding `COc1cc(/C=N/n2c(-c3ccccc3)nc3c(Br)cc(Br)cc3c2=O)cc(OC)c1OC`, the minimum inhibitory concentration (MIC) against Staphylococcus aureus [5] stood at 18.9 µg/mL (≈ 33 µM); in [6], 19.1 µg/mL (≈ 33.3 µM); in the assay with Bacillus cereus [14], 21.7 µg/mL (≈ 37.9 µM); in the assay with Klebsiella pneumoniae [15] it was 16.7 µg/mL (≈ 29.1 µM); with Micrococcus luteus [16] it was 18.8 µg/mL (≈ 32.8 µM); in the assay on Pseudomonas aeruginosa [17] it was 19.3 µg/mL (≈ 33.7 µM). Moreover, the minimum inhibitory concentration (MIC) in the assay with Escherichia coli [20] was found to be 18.2 µg/mL (≈ 31.7 µM); against Aspergillus niger [3], 8.6 µg/mL (≈ 15 µM); in the assay with Aspergillus fumigatus [4], 10.1 µg/mL (≈ 17.6 µM). For the same molecule, the “inhibition zone (IZ)” value in the assay on Micrococcus luteus [7] is 24 mm; in the assay on Bacillus cereus [8], 23 mm; in [9], 25 mm; in the assay with Pseudomonas aeruginosa [10] it was 24 mm; in the assay on Escherichia coli [11] it was 27 mm; in the assay with Staphylococcus aureus [12], 26 mm. The figures for the “inhibition zone (IZ)” value in the assay with Aspergillus fumigatus [13], with Aspergillus niger [18] and in the assay with Klebsiella pneumoniae [19] were 24 mm, 26 mm and 28 mm, respectively.
Take `Cc1ccc(/C=N/n2c(-c3ccccc3)nc3c(Br)cc(Br)cc3c2=O)cc1`: the minimal inhibitory concentration (MIC) is 31.1 µg/mL (≈ 62.6 µM) against Staphylococcus aureus [5]; 22.6 µg/mL (≈ 45.5 µM) in [6]; 21.9 µg/mL (≈ 44 µM) with Bacillus cereus [14]; 29.1 µg/mL (≈ 58.5 µM) in the assay on Klebsiella pneumoniae [15]; 25.1 µg/mL (≈ 50.5 µM) in the assay on Micrococcus luteus [16]; 21.2 µg/mL (≈ 42.6 µM) against Pseudomonas aeruginosa [17]. The minimal inhibitory concentration (MIC) in the assay with Escherichia coli [20] was 19.8 µg/mL (≈ 39.8 µM); against Aspergillus niger [3], 15.2 µg/mL (≈ 30.6 µM); in the assay with Aspergillus fumigatus [4] it was 14.6 µg/mL (≈ 29.4 µM). The “inhibition zone (IZ)” value in the assay with Micrococcus luteus [7] came to 23 mm; in the assay with Bacillus cereus [8], 21 mm; in [9], 20 mm; in the assay with Pseudomonas aeruginosa [10], 22 mm; in the assay with Escherichia coli [11] it was 24 mm; in the assay with Staphylococcus aureus [12] it was 18 mm. Moreover, the “inhibition zone (IZ)” value in the assay on Aspergillus fumigatus [13] worked out at 24 mm; in the assay on Aspergillus niger [18], 22 mm; with Klebsiella pneumoniae [19], 19 mm.
`O=C(O)c1cn(C2CC2)c2cc(N3CCNCC3)c(F)cc2c1=O` [CIPROFLOXACIN]: the MIC stood at 0.2 µg/mL (≈ 0.604 µM) against Staphylococcus aureus [5]; 0.39 µg/mL (≈ 1.18 µM) in [6]; 0.3 µg/mL (≈ 0.905 µM) in the assay with Bacillus cereus [14]; 0.1 µg/mL (≈ 0.302 µM) in the assay on Klebsiella pneumoniae [15]; 0.1 µg/mL (≈ 0.302 µM) against Micrococcus luteus [16]. The zone of inhibition at 100 µg/disc in the assay on Escherichia coli [21] was found to be 32 mm; with Micrococcus luteus [22] it was 30 mm; in the assay on Klebsiella pneumoniae [23], 33 mm; in the assay on Pseudomonas aeruginosa [24], 33 mm; in assay [25] it was 31 mm; in the assay on Bacillus cereus [26], 29 mm. Also, in the assay with Staphylococcus aureus [27], the zone of inhibition at 100 µg/disc turned out to be 29 mm.
